Data set [1] is filed under the species Mus musculus. In words: Anticonvulsant activity by using maximal electroshock seizure test in mice. It counts as functional. (The maximal electroshock test induces tonic seizures with an electrical stimulus.)
The subject of data set [2] is Mus musculus. In words: Anticonvulsant activity by using subcutaneous pentylenetetrazole (Metrazol) seizure threshold test in mice. The format is functional. The following applies: for ED50: sc.
The species entered for data set [3] is Mus musculus. In words: Anticonvulsant activity by using rotarod toxicity test in mice. It counts as functional. (In the rotarod test animals must keep their balance on a rotating rod.)
For data set [4], the species on record is Mus musculus. As to the kind of experiment: Anticonvulsant activity by using bicuculline test in mice. It counts as functional.
Data set [5] is filed under the species Mus musculus. In words: Anticonvulsant activity by using bicuculline test in mice; Inactive. The format is functional, organism-based.
Data set [6] concerns Mus musculus. In words: Anticonvulsant activity by using subcutaneous pentylenetetrazole (Metrazol) seizure threshold test in mice; Inactive. It counts as functional, organism-based.
The species named for data set [7] is Rattus norvegicus. In words: Amount of metabolite produced in brain of rat at a concentration of 12000 g of the compound. The format is functional.
The species entered for data set [8] is Rattus norvegicus. In words: Amount of metabolite produced in brain of rat at a concentration of 700 g of the compound. The format is functional.
For data set [9], the species on record is Rattus norvegicus. As to the kind of experiment: Amount of metabolite produced in liver of rat at a concentration of 12000 g of the compound. The format is functional.
The species named for data set [10] is Rattus norvegicus. In words: Amount of metabolite produced in liver of rat at a concentration of 700 g of the compound. It counts as functional.
In data set [11] the test system is Rattus norvegicus. In words: Number of rats displaying convulsions by pretreatment with 55 mg/kg of compound (ip) in the presence of isoniazid after 49 mins out of 8 rats tested. The format is functional. The method in brief: (§1)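 Male Wistar rats were pretreated with test agent at 55 mg/kg ip (200 mg/mL in saline or DMSO), then given isoniazid 425 mg/kg sc (180 mg/mL in saline).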

Data set [12] has as its system Rattus norvegicus. As to the kind of experiment: Number of rats died by pretreatment with 55 mg/kg of compound (ip) in the presence of isoniazid after 49 mins out of 8 rats tested. The format is organism-based. Also noted: dose 55 mg/kg. The following applies: in vivo. The method in brief:
as §1

For data set [13], the species on record is Rattus norvegicus. In words: Amount of metabolite alpha-baclofen lactam produced in brain of rat at a concentration of 12000 g of the compound. The format is functional.
For data set [14], the species on record is Rattus norvegicus. In words: Amount of metabolite alpha-baclofen lactam produced in brain of rat at a concentration of 700 g of the compound. The format is functional.
For data set [15], the species on record is Rattus norvegicus. In words: Amount of metabolite alpha-baclofen lactam produced in liver of rat at a concentration of 12000 g of the compound. The format is functional.
The species entered for data set [16] is Rattus norvegicus. In words: Amount of metabolite alpha-baclofen lactam produced in liver of rat at a concentration of 700 g of the compound. It counts as functional.
Data set [17] is filed under the species Rattus norvegicus. In words: Amount of metabolite alpha-baclofen produced in brain of rat at a concentration of 12000 g of the compound; None detected. The format is functional, organism-based.
Data set [18] is filed under the species Rattus norvegicus. In words: Amount of metabolite alpha-baclofen produced in brain of rat at a concentration of 700 g of the compound; None detected. The format is functional, organism-based.
The species entered for data set [19] is Rattus norvegicus. As to the kind of experiment: Amount of metabolite alpha-baclofen produced in liver of rat at a concentration of 12000 g of the compound; None detected. It counts as functional, organism-based.
The species entered for data set [20] is Rattus norvegicus. As to the kind of experiment: Amount of metabolite alpha-baclofen produced in liver of rat at a concentration of 700 g of the compound; None detected. It counts as functional, organism-based.
In data set [21] the test system is Rattus norvegicus. In words: Number of rats died by pretreatment with 55 mg/kg of compound (ip) in the presence of isoniazid after 63 mins out of 6 rats tested. The format is functional. The method in brief: as §1
The subject of data set [22] is Rattus norvegicus. In words: Number of rats displaying convulsions by pretreatment with 55 mg/kg of compound (ip) in the presence of isoniazid after 63 mins out of 6 rats tested. The format is functional. The method in brief: as §1
Data set [23] relates to Rattus norvegicus. In words: In vivo formation of baclofen in 4 hr after administration of 5.5 mg/kg of compound intraperitoneally into 4 rats. The format is functional, organism-based. Also noted: dose 5.5 mg/kg.
The subject of data set [24] is Rattus norvegicus. As to the kind of experiment: In vivo formation of baclofen in 0-3 hr after administration of 55 mg/kg of compound intraperitoneally into 2 rats. It counts as functional, organism-based. Also noted: dose 55 mg/kg. The method in brief: (§2)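 Male Wistar rats housed in metabolism cages were given 55 mg/kg prodrug ip. Urine was collected at 3 and 6 h and assayed by HPLC/EC; cumulative amount is reported per rat. One rat was decapitated at 3 h, and its brain was homogenized in Tris-KCl and assayed by HPLC/EC.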

Data set [25] deals with Rattus norvegicus. In words: In vivo formation of baclofen in 3-6h after administration of 55 mg/kg of compound intraperitoneally into 1r at. It counts as functional, organism-based. Also noted: dose 55 mg/kg. The method in brief:
as §2

The test system of data set [26] is Rattus norvegicus. In words: In vivo formation of baclofen in 3-6h after administration of 55 mg/kg of compound intraperitoneally into 2 rats. The format is functional, organism-based. Also noted: dose 55 mg/kg. The method in brief: as §2
The test system of data set [27] is Rattus norvegicus. As to the kind of experiment: In vivo formation of alpha-baclofen in 0-3 hr after administration of 55 mg/kg of compound intraperitoneally into 1r at. It counts as functional, organism-based. Also noted: dose 55 mg/kg. The method in brief:
as §2

Data set [28] concerns Rattus norvegicus. In words: In vivo formation of alpha-baclofen in 0-3 hr after administration of 55 mg/kg of compound intraperitoneally into 2 rats. The format is functional, organism-based. Also noted: dose 55 mg/kg. The method in brief:
as §2

In data set [29] the test system is Rattus norvegicus. In words: In vivo formation of alpha-baclofen in 3-6h after administration of 55 mg/kg of compound intraperitoneally into 2 rats. It counts as functional, organism-based. Also noted: dose 55 mg/kg. The method in brief: as §2
Data set [30] concerns Rattus norvegicus. In words: In vivo formation of baclofen in 0-3 hr after administration of 55 mg/kg of compound intraperitoneally into 1r at. Also noted: dose 55 mg/kg. It counts as functional, organism-based. The method in brief: as §2
For data set [31], the system named is Rattus norvegicus. In words: In vivo formation of baclofen in 2 hr after administration of 5.5 mg/kg of compound intraperitoneally into 4 rats. The format is functional, organism-based. Also noted: dose 5.5 mg/kg.
In data set [32] the test system is Rattus norvegicus. As to the kind of experiment: In vivo formation of alpha-baclofen in 3-6h after administration of 55 mg/kg of compound intraperitoneally into 1r at. Also noted: dose 55 mg/kg. It counts as functional, organism-based. The method in brief:
as §2

For data set [33], the system named is Rattus norvegicus. In words: In vivo formation of baclofen in 3h after administration of 55 mg/kg of compound intraperitoneally into 3 rats. It counts as functional, organism-based. Also noted: dose 55 mg/kg. The method in brief:
as §2

The source made the active and inactive calls.

Regarding `CCC1(c2ccccc2)C(=O)NC(=O)NC1=O` [PHENOBARBITAL], the results for the ED50 in data set [1], in [2] and in data set [4] were 22 mg/kg, 13 mg/kg and 38 mg/kg, respectively. Besides, in data set [3], the TD50 came to 69 mg/kg.
Consider `O=C1NC(=O)C(c2ccccc2)(c2ccccc2)N1`, for which the ED50 result in data set [5] and in [6] was “inactive” each time.
In [1], `NCC(CC(=O)O)c1ccc(Cl)cc1` (centres undefined) [BACLOFEN] returned an ED50 of over 600 mg/kg. The Dose in data set [2] turned out to be 50 mg/kg. Further, the TD50 in data set [3] was 47 mg/kg. Besides, the Activity amounted to 0.097 µg/mL in data set [7], 0.162 µg/mL in data set [8], 0.13 µg/mL in data set [9] and 0.197 µg/mL in [10].
Turning to `NC(=O)CCC/N=C(\c1ccc(Cl)cc1)c1cc(F)ccc1O` [PROGABIDE], the 50% effective dose (ED50) in data set [1] stood at 75 mg/kg; in [2], 30 mg/kg; in [4], 20 mg/kg.
Regarding `CCCC(CCC)C(=O)O` [VALPROIC ACID], the ED50 in data set [2] came out at 149 mg/kg; in data set [4], 360 mg/kg.
Turning to `O=C1CC(c2ccc(Cl)cc2)CN1` (centres undefined), the ED50 in data set [1] worked out at 68 mg/kg; in [2], 41 mg/kg; in data set [4], 143 mg/kg. Moreover, in data set [3], the TD50 came out at 117 mg/kg. Moreover, the Activity in [7] turned out to be 0.28 µg/mL; in [8] it was 2.11 µg/mL; in [9], 14.6 µg/mL; in data set [10], 26.4 µg/mL; in data set [11], 2. The “No. of rats died” value in data set [12] is 1.
In the case of `Clc1ccc(C2CCNC2)cc1` (centres undefined), the Activity is 0.21 µg/mL in data set [13]; 0.5 µg/mL in data set [14]; 24.5 µg/mL in [15]; 46.7 µg/mL in data set [16]; “Not detected” in data set [17]; “Not detected” in data set [18]. Besides, the Activity result in data set [19] is “Not detected”; in data set [20], “Not detected”; in [21] it was 0; in data set [22], 6. Moreover, the Concentration in data set [23] was 0.12 µg/mL; in [24], 0 µg/mL; in data set [25], 16 µg/mL; in data set [26], 9.4 µg/mL; in data set [27] it was 0.5 µg/mL; in data set [28], 0 µg/mL. Moreover, the Concentration in [29] amounted to 2.3 µg/mL; in data set [30], 2 µg/mL; in data set [31], 0.04 µg/mL; in [32], 2.6 µg/mL; in [33], 24.3 ng/g.

A word on the ED50: it is the dose at which the effect has come halfway, by size or by number of responders. Broadly, the TD50 is the dose at which the toxic effect under study appears in half of the subjects.

The values above are taken from ChEMBL document CHEMBL1124499, “Metabolism of 3-(p-chlorophenyl)pyrrolidine. Structural effects in conversion of a prototype gamma-aminobutyric acid prodrug to lactam and gamma-aminobutyric acid type metabolites” (J Med Chem, 1989).
